Laboratory results: ChEMBL document CHEMBL1153083, “Antiprotozoal, anticancer and antimicrobial activities of dihydroartemisinin acetal dimers and monomers” (Bioorg Med Chem, 2009)
Active and inactive are the calls of the source. The calls are words filed in the database; no cut-off is given here.

Key:
[1] = Toxicity against pig LLC-PK11 cells after 48 hrs by neutral red assay; type: cell-based, Sus scrofa; settings: for CC50 at 48 h: LLC-PK11 cells, read-out: TC50; for TC50: llc-pk11, 48 h
Procedure, shortened: (§1)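 Cells seeded at 25,000 per well and incubated 24 h, then exposed to samples for 48 h. Viable cells were counted by neutral red, with DMSO as vehicle control. IC50 or TC50 values were derived from logarithmic plots of growth inhibition versus concentration.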

SK-MEL = assay: Cytotoxicity against human SK-MEL cells after 48 hrs by neutral red assay; type: functional, cell-based; procedure, shortened: as §1
[2] = (§2) Toxicity against african green monkey Vero cells after 48 hrs by neutral red assay; type: cell-based; settings: chlorocebus sabaeus, Vero cells; read-out: TC50; procedure, shortened: as §1
Plasmodium falciparum [3] = assay: Antiplasmodial activity against Plasmodium falciparum D6 infected in RBCs by parasitic LDH release assay; type: functional, organism-based
Procedure, shortened: (§3)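 Infected erythrocytes at 2% parasitemia and 2% hematocrit, in RPMI 1640 with 10% human serum and amikacin 60 μg/mL, were exposed to serial dilutions under N2/O2/CO2 (90:5:5) at 37°C for 72 h. LDH was read with Malstat reagent (30 min), then NBT/PES in the dark (60 min), stopped with 5% acetic acid, at 650 nm. IC50 came from percent growth dose-response curves.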

[4] = tested on: Mycobacterium intracellulare; assay: Antibacterial activity against Mycobacterium intracellular ATCC 23068 by Franzblau method; type: functional, organism-based
KB = assay: Cytotoxicity against human KB cells after 48 hrs by neutral red assay; type: functional, cell-based; procedure, shortened: as §1
[5] = Selectivity index, ratio of TC50 for african green monkey (Cercopithecus aethiops) Vero cells to IC50 for Plasmodium falciparum W2; type: toxicity, cell-based
Aspergillus fumigatus = assay: Antifungal activity against Aspergillus fumigatus ATCC 90906 by modified CLSI/NCCLS method; type: functional, organism-based
Candida albicans = assay: Antifungal activity against Candida albicans ATCC 90028 by modified CLSI/NCCLS method; type: functional, organism-based
Plasmodium falciparum [6] = assay: Antiplasmodial activity against Plasmodium falciparum W2 infected in RBCs by parasitic LDH release assay; type: functional, organism-based; procedure, shortened: as §3
Leishmania donovani = assay: Antileishmanial activity against Leishmania donovani promastigotes after 48 hrs by alamar blue assay; type: functional, organism-based
Staphylococcus aureus = assay: Antibacterial activity against methicillin-resistant Staphylococcus aureus ATCC 43300 by modified CLSI/NCCLS method; type: functional, organism-based
Pseudomonas aeruginosa = assay: Antibacterial activity against Pseudomonas aeruginosa ATCC 27853 by modified CLSI/NCCLS method; type: functional, organism-based
Escherichia coli = assay: Antibacterial activity against Escherichia coli ATCC 35218 by modified CLSI/NCCLS method; type: functional, organism-based
[7] = Selectivity index, ratio of TC50 for african green monkey (Cercopithecus aethiops) Vero cells to IC50 for Plasmodium falciparum D6; type: toxicity, cell-based
Cryptococcus neoformans = assay: Antifungal activity against Cryptococcus neoformans ATCC 90113 by modified CLSI/NCCLS method; type: functional, organism-based
SK-OV-3 = assay: Cytotoxicity against human SKOV3 cells after 48 hrs by neutral red assay; type: functional, cell-based; procedure, shortened: as §1
BT-549 = assay: Cytotoxicity against human BT549 cells after 48 hrs by neutral red assay; type: functional, cell-based; procedure, shortened: as §1
Pichia kudriavzevii = assay: Antifungal activity against Candida krusei ATCC 6258 by modified CLSI/NCCLS method; type: functional, organism-based; settings: Pichia kudriavzevii, ATCC 6258; read-out: IC50
Nakaseomyces glabratus = assay: Antifungal activity against Candida glabrata ATCC 90030 by modified CLSI/NCCLS method; type: functional, organism-based
[8] = Toxicity against african green monkey Vero cells; type: cell-based; settings: chlorocebus sabaeus; procedure, shortened: as §1
Vero = assay: as §2; type: cell-based; settings: chlorocebus sabaeus, vero, 48 h; procedure, shortened: as §1
[9] = Homo sapiens, SK-MEL, 48 h, read-out: IC50
[10] = Homo sapiens, KB, 48 h, read-out: IC50
[11] = Aspergillus fumigatus, ATCC 90906, read-out: IC50
[12] = Candida albicans, ATCC 90028, read-out: IC50
[13] = Leishmania donovani, 48 h, read-out: IC50
[14] = Homo sapiens, BT-549, 48 h, read-out: IC50
[15] = Mycobacterium intracellulare, ATCC 23068, read-out: IC50

Row | Structure (SMILES) | CC50 at 48 h [1] [nM] | IC50 (SK-MEL; [9]) [nM] | CC50 at 48 h [2] [nM] | IC50 (Plasmodium falciparum [3]) [nM] | IC50 [4] | IC50 (KB; [10]) [nM] | selectivity ratio [5] | IC50 (Candida albicans; [12]) [nM] | IC50 (Plasmodium falciparum [6]) [nM] | IC90 (Leishmania donovani; Leishmania donovani, 48 h) [nM] | IC50 (Leishmania donovani; [13]) [nM] | IC50 (Staphylococcus aureus) | selectivity ratio [7] | IC50 (Cryptococcus neoformans) [nM] | IC50 (SK-OV-3; sk-ov-3) | IC50 (BT-549; [14]) [nM] | IC50 (Aspergillus fumigatus) | IC50 (Pichia kudriavzevii) [nM] | IC50 (Nakaseomyces glabratus) | CC50 [8] [nM] | further results
1 | CC(=O)O[C@H]1C(=O)[C@@]2(C)[C@H]([C@H](OC(=O)c3ccccc3)[C@]3(O)C[C@H](OC(=O)[C@H](O)[C@@H](NC(=O)c4ccccc4)c4ccccc4)C(C)=C1C3(C)C)[C@]1(OC(C)=O)CO[C@@H]1C[C@@H]2O [PACLITAXEL] | 4390 | 4100 | 530 | – | – | – | – | – | – | – | – | – | – | – | – | – | – | – | – | – | –
2 | C=C[C@@H](CO[C@H]1O[C@@H]2O[C@@]3(C)CC[C@H]4[C@H](C)CC[C@@H]([C@H]1C)[C@@]24OO3)O[C@H]1O[C@@H]2O[C@@]3(C)CC[C@H]4[C@H](C)CC[C@@H]([C@H]1C)[C@@]24OO3 | > 16100 | 12900 | 430 | 24.2 | Not Active | 270 | 30 | 1450 | 25.8 | 62800 | 20900 | Not Active | 32 | 6440 | Not Active | 2580 | – | – | – | – | IC50 (Aspergillus fumigatus; [11]): 16100 nM; IC50 (Pseudomonas aeruginosa): Not Active; IC50 (Escherichia coli): Not Active
3 | C[C@H]1[C@@H](OC/C=C\CO[C@H]2O[C@@H]3O[C@@]4(C)CC[C@H]5[C@H](C)CC[C@@H]([C@H]2C)[C@@]35OO4)O[C@@H]2O[C@@]3(C)CC[C@H]4[C@H](C)CC[C@@H]1[C@@]24OO3 | – | – | 180 | 6.3 | Not Active | 320 | 116 | – | 6.1 | – | – | Not Active | 113 | 24200 | Not Active | 1530 | Not Active | – | – | – | IC50 (Candida albicans): Not Active; TC50 [1]: Non-toxic; IC50 (Leishmania donovani): Not Active; IC90 (Leishmania donovani): inactive; IC50 (Pseudomonas aeruginosa): Not Active; IC50 (Escherichia coli): Not Active; IC50 (SK-MEL; sk-mel): Not Active
4 | CC1=CO[C@@H]2O[C@]3(C)CC[C@H]4[C@H](C)CC[C@@H]1[C@@]24OO3 [ANHYDRODIHYDROARTEMISININ] | – | – | – | 15.8 | – | – | > 70 | – | 25.5 | – | 30000 | Not Active | > 113 | 300 | – | – | Not Active | 56300 | Not Active | > 1790 | IC50 [4, 15]: 56300 nM; IC50 (Candida albicans): Not Active; IC90 (Leishmania donovani): inactive
5 | O=C(O)c1cn(C2CC2)c2cc(N3CCNCC3)c(F)cc2c1=O [CIPROFLOXACIN] | – | – | – | – | – | – | – | – | – | – | – | – | – | – | – | – | – | – | – | – | IC50 [4, 15]: 1270 nM
6 | C[C@H]1[C@@H](OCC(O)CO[C@H]2O[C@@H]3O[C@@]4(C)CC[C@H]5[C@H](C)CC[C@@H]([C@H]2C)[C@@]35OO4)O[C@@H]2O[C@@]3(C)CC[C@H]4[C@H](C)CC[C@@H]1[C@@]24OO3 (stereo partly specified) | 150 | 8000 | 5600 | 11.2 | Not Active | 260 | 100 | 800 | 3.8 | 47900 | 12800 | Not Active | 34 | 320 | Not Active | 480 | Not Active | 400 | Not Active | – | –
7 | COc1cccc2c1C(=O)c1c(O)c3c(c(O)c1C2=O)C[C@@](O)(C(=O)CO)C[C@@H]3O[C@H]1C[C@H](N)[C@H](O)[C@H](C)O1 [DOXORUBICIN] | 1290 | 1730 | – | – | – | 2040 | – | – | – | – | – | – | – | – | – | 1960 | – | – | – | – | IC50 (SK-OV-3; Homo sapiens, SK-OV-3, 48 h, read-out: IC50): 2040 nM; TC50 (Vero): Non-toxic
8 | N=C(N)c1ccc(OCCCCCOc2ccc(C(=N)N)cc2)cc1 [PENTAMIDINE] | – | – | – | – | – | – | – | – | – | 6400 | 2800 | – | – | – | – | – | – | – | – | – | –
9 | CCN(CC)CCCC(C)Nc1ccnc2cc(Cl)ccc12 (stereo unspecified) [CHLOROQUINE] | – | – | – | – | – | – | – | – | – | – | – | – | – | – | – | – | – | – | – | > 14900 | –
10 | C[C@H]1[C@@H](O[C@@H](CO[C@H]2O[C@@H]3O[C@@]4(C)CC[C@H]5[C@H](C)CC[C@@H]([C@H]2C)[C@@]35OO4)[C@H](O)CO)O[C@@H]2O[C@@]3(C)CC[C@H]4[C@H](C)CC[C@@H]1[C@@]24OO3 | – | – | – | 11.7 | – | – | 59 | 920 | 14 | 29700 | 6400 | – | 71 | 530 | Not Active | – | – | – | – | – | IC50 [4, 15]: 15300 nM; IC50 (KB; kb): Not Active; IC50 (Aspergillus fumigatus; [11]): 7640 nM; TC50 [1]: Not Active; IC50 (Staphylococcus aureus; Staphylococcus aureus, ATCC 43300, read-out: IC50): 22900 nM; IC50 (Pseudomonas aeruginosa): Not Active; IC50 (Escherichia coli; Escherichia coli, ATCC 35218, read-out: IC50): 7640 nM; IC50 (BT-549; bt-549): Not Active; IC50 (SK-MEL; sk-mel): Not Active; TC50 (Vero): Not Active
11 | C[C@@H]1[C@H](O)[C@@H](C)/C=C/C=C/C=C/C=C/C=C/C=C/C=C/[C@H](O[C@@H]2O[C@H](C)[C@@H](O)[C@H](N)[C@@H]2O)C[C@@H]2O[C@](O)(C[C@@H](O)C[C@@H](O)[C@H](O)CC[C@@H](O)C[C@@H](O)CC(=O)O[C@H]1C)C[C@H](O)[C@H]2C(=O)O [AMPHOTERICIN B] | – | – | – | – | – | – | – | 370 | – | 400 | – | – | – | 780 | – | – | – | 850 | – | – | IC50 (Aspergillus fumigatus; [11]): 1120 nM; IC50 (Nakaseomyces glabratus; Nakaseomyces glabratus, ATCC 90030, read-out: IC50): 460 nM
12 | C[C@H]1[C@@H](O)O[C@@H]2O[C@@]3(C)CC[C@H]4[C@H](C)CC[C@@H]1[C@@]24OO3 [ARTENIMOL] | – | – | – | 14.8 | Not Active | – | 100 | 880 | 14.1 | – | 87900 | Not Active | 95 | 280 | – | – | Not Active | 28100 | Not Active | 1410 | IC90 (Leishmania donovani): inactive
13 | C[C@H]1[C@@H](OCC(CO[C@H]2O[C@@H]3O[C@@]4(C)CC[C@H]5[C@H](C)CC[C@@H]([C@H]2C)[C@@]35OO4)OS(C)(=O)=O)O[C@@H]2O[C@@]3(C)CC[C@H]4[C@H](C)CC[C@@H]1[C@@]24OO3 (stereo partly specified) | – | – | 2130 | 11.8 | Not Active | 280 | 542 | 4270 | 11.8 | 55500 | 22800 | Not Active | 542 | 1420 | Not Active | – | Not Active | – | – | 6400 | TC50 [1]: Non-toxic; IC50 (Pseudomonas aeruginosa): Not Active; IC50 (Escherichia coli): Not Active; IC50 (BT-549; bt-549): Not Active; IC50 (SK-MEL; sk-mel): Not Active
14 | C[C@H]1[C@@H](OCC(=O)CO[C@H]2O[C@@H]3O[C@@]4(C)CC[C@H]5[C@H](C)CC[C@@H]([C@H]2C)[C@@]35OO4)O[C@@H]2O[C@@]3(C)CC[C@H]4[C@H](C)CC[C@@H]1[C@@]24OO3 | 100 | 560 | > 8030 | 5.3 | Not Active | 240 | 44 | 2410 | 5.8 | 38500 | 7400 | Not Active | 49 | 880 | Not Active | 240 | – | 880 | Not Active | – | IC50 (Aspergillus fumigatus; [11]): 32100 nM
15 | C[C@@H]1CC[C@H]2[C@@H](C)C(=O)O[C@@H]3O[C@@]4(C)CC[C@@H]1[C@]32OO4 [ARTEMISININ] | – | – | – | 32.9 | Not Active | – | > 40 | – | 42.5 | – | 40700 | Not Active | > 51 | 250 | – | – | Not Active | 14200 | Not Active | > 1680 | IC50 (Candida albicans): Not Active; IC90 (Leishmania donovani): inactive
